In ChEMBL document CHEMBL1148410, “Antitumor agents. 3. Design, synthesis, and biological evaluation of new pyridoisoquinolindione and dihydrothienoquinolindione derivatives with potent cytotoxic activity” (J Med Chem, 2004):
*1 amine or outer side, *2 acyl side, *3 side chain or, on linkers, in order; H or OH if unused. Where a SMILES comes first, the peptide text is derived from it. Bridges are numbered along the chain shown (N, C = ends). Roman numbers before positions name the chains, in order. [ ]: non-standard residue; d: D form. Actinocin(1to9) = Cc1c2oc3c(C)ccc(C(=O)[*:2])c3nc-2c(C(=O)[*:1])c(N)c1=O; NMeV = CN[C@H](C(=O)O)C(C)C; Sar = CNCC(=O)O

Assays:
KB [1] = assay: Concentration required to reduce proliferation of KB human nasopharyngeal carcinoma (KBWT) cell line by 50% as determined by the MTT method; format: functional, cell-based
Outline: (§1)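 Adherent cultures were seeded at 5×10^4 cells/mL, attached for 16 h, then exposed to serial drug dilutions. MTT viability was read after 4 days, with controls completing at least three doublings. IC50 came from linear regression, mean ±SD of three independent determinations.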

KB [2] = assay: Concentration required to reduce proliferation of KB subclones passaged in the presence of vincristine 0.02 uM (KBV20C) cell line by 50% as determined by the MTT method; conditions: Homo sapiens
KB [3] = assay: Concentration required to reduce proliferation of KB subclones passaged in the presence of doxorubicin 0.09 uM (KBMDR) cell line by 50% as determined by the MTT method; format: functional, cell-based; conditions: Homo sapiens; outline: as §1
MT4 = assay: Concentration required to reduce proliferation of CD4+ human acute T-lymphoblastic leukemia (MT-4) cell line by 50% as determined by the MTT method; format: functional, cell-based
Outline: (§2)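 Leukemia/lymphoma cells grown in RPMI 1640 with 10% FCS, 37 °C, humidified 5% CO2. Compounds were dissolved in DMSO (200 μM initial) and serially diluted in medium. Exponentially growing cells were resuspended at 1×10^5 cells/mL with the drug dilutions. Viability was read by MTT after 96 h at 37 °C. Growth was taken as % of untreated controls, and IC50 came from linear regression. Values are the mean of three independent determinations.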

CRL-7065 cell line = assay: Concentration required to reduce proliferation of human foreskin fibroblasts (CRL7065) cell line by 50% as determined by the MTT method; format: functional, cell-based
Outline: (§3)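 Solid-tumour-derived cells (and fibroblasts) were seeded in exponential growth at 5×10^4 cells/mL and allowed to adhere for 16 h before serial drug dilutions were added (DMSO stock 200 μM, diluted in medium). MTT viability was read 4 days later. Untreated controls went through at least three rounds of multiplication. IC50 came from linear regression of % growth versus untreated control, mean of three independent determinations.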

MCF7 = assay: Concentration required to reduce proliferation of human breast adenocarcinoma (MCF-7) cell line by 50% as determined by the MTT method; format: functional, cell-based; outline: as §3
DU-145 = assay: Concentration required to reduce proliferation of human prostate carcinoma (DU-145) cell line by 50% as determined by the MTT method; format: functional, cell-based; outline: as §3
CCRF-CEM = assay: Concentration required to reduce proliferation of CD4+ human acuteT-lymphoblastic leukemia (CCRF-CEM) cell line by 50% as determined by the MTT method; format: functional, cell-based; outline: as §2
SK-MES-1 = assay: Concentration required to reduce proliferation of human lung squamous carcinoma (SKMES-1) cell line by 50% as determined by the MTT method; format: functional, cell-based; outline: as §3
HepG2 = assay: Concentration required to reduce proliferation of human hepatocellular carcinoma (HepG-2) cell line by 50% as determined by the MTT method; format: functional, cell-based; outline: as §3
SK-MEL-28 = assay: Concentration required to reduce proliferation of human melanoma (SKMEL-28) cell line by 50% as determined by the MTT method; format: functional, cell-based; outline: as §3
WIL2-NS = assay: Concentration required to reduce proliferation of human splenic B-lymphoblastoid (Wil2-NS) cell line by 50% as determined by the MTT method; format: functional, cell-based; outline: as §2
CCRF-SB = assay: Concentration required to reduce proliferation of human acute B-lymphoblastic (CCRF-SB) cell line by 50% as determined by the MTT method; format: functional, cell-based; outline: as §2
KB [4] = assay: Concentration required to reduce proliferation of KB subclones passaged in the presence of etoposide 7 uM (KB7D) cell line by 50% as determined by the MTT method; format: functional, cell-based; conditions: Homo sapiens; outline: as §1

Structure (SMILES)	IC50 (KB [1]) [nM]	IC50 (KB [2]) [nM]	IC50 (KB [3]) [nM]	IC50 (MT4) [nM]	IC50 (CRL-7065 cell line) [nM]	IC50 (MCF7) [nM]	IC50 (DU-145) [nM]	IC50 (CCRF-CEM) [nM]	IC50 (SK-MES-1) [nM]	IC50 (HepG2) [nM]	IC50 (SK-MEL-28) [nM]	IC50 (WIL2-NS) [nM]	IC50 (CCRF-SB) [nM]	IC50 (KB [4]) [nM]
CC[C@]1(O)C[C@H]2CN(CCc3c([nH]c4ccccc34)[C@@](C(=O)OC)(c3cc4c(cc3OC)N(C=O)[C@H]3[C@@](O)(C(=O)OC)[C@H](OC(C)=O)[C@]5(CC)C=CCN6CC[C@]43[C@@H]65)C2)C1 [VINCRISTINE]	4	200	1000											
CCOC(=O)C1=CC2C(=O)c3cccnc3C(=O)C2C(c2ccc(Cl)cc2)=N1 (configuration not stated)				700	900	500	1500	800	500	2000	800	2000	700	
CCOC(=O)C1=CC2C(=O)c3ncccc3C(=O)C2C(c2ccc(Cl)cc2)=N1 (configuration not stated)				6	40	300	30	150	50	400	200	10	7	
CCOC(=O)C1=CC2C(=O)c3ncccc3C(=O)C2C(c2ccc(C)cc2)=N1 (configuration not stated)				300	70	1000	1000	20	1000	900	200	30	90	
Cc1c2oc3c(C)ccc(C(=O)N[C@@H]4C(=O)N[C@H](C(C)C)C(=O)N5CCC[C@H]5C(=O)N(C)CC(=O)N(C)[C@@H](C(C)C)C(=O)O[C@@H]4C)c3nc-2c(C(=O)N[C@@H]2C(=O)N[C@H](C(C)C)C(=O)N3CCC[C@H]3C(=O)N(C)CC(=O)N(C)[C@@H](C(C)C)C(=O)O[C@@H]2C)c(N)c1=O [DACTINOMYCIN] (I: T[dV]P[Sar][NMeV] / II: T[dV]P[Sar][NMeV]; ester I:1-I:C, II:1-II:C; linker I:N-II:N via Actinocin(1to9))	4	50	200											200
CCOC(=O)C1=CC2C(=O)c3cccnc3C(=O)C2C(c2ccc(C)cc2)=N1 (configuration not stated)				1000		1600	1900	1000	1200	1900	1300	2500	1000	
CCOC(=O)C1=CC2C(=O)c3ncccc3C(=O)C2C(c2ccc([N+](=O)[O-])cc2)=N1 (configuration not stated)	80	200	300	1		80	10	50	10	70	1	1	2	400
COc1cc([C@@H]2c3cc4c(cc3[C@@H](O[C@@H]3O[C@@H]5CO[C@@H](C)O[C@H]5[C@H](O)[C@H]3O)[C@H]3COC(=O)[C@H]23)OCO4)cc(OC)c1O [ETOPOSIDE]	800	2400	> 20000											> 20000
CCOC(=O)C1=CC2C(=O)c3cccnc3C(=O)C2C(c2ccc(N(C)C)cc2)=N1 (configuration not stated)				2000		1600	1900	2300	1800	2200	1900	2500	2200	
CCOC(=O)C1=CC2C(=O)c3ncccc3C(=O)C2C(c2ccccc2)=N1 (configuration not stated)				15		500	1500	200	500	2000	800	20	10	
CCOC(=O)C1=CC2C(=O)c3cccnc3C(=O)C2C(c2ccc([N+](=O)[O-])cc2)=N1 (configuration not stated)				10		200	100	230	80	500	200	30	15	
CCOC(=O)C1=CC2C(=O)c3ncccc3C(=O)C2C(c2ccc(N(C)C)cc2)=N1 (configuration not stated)				900		1000	1000	1200	1000	900	900	1400	900	
CCOC(=O)C1=CC2C(=O)c3ncccc3C(=O)C2C(c2ccc(Br)cc2)=N1 (configuration not stated)				10	50	200	50	200	90	300	200	20	10	
CCOC(=O)C1=CC2C(=O)c3cccnc3C(=O)C2C(c2ccc(OC)cc2)=N1 (configuration not stated)				1000	1500	900	1500	1500	1200	2000	1000	2100	900	
CCOC(=O)C1(N)CSC2=C1C(=O)c1cccnc1C2=O (configuration not stated)				500	1700	500	1200	2000	900	500	1100	3100	600	
CCOC(=O)C1=CC2C(=O)c3cccnc3C(=O)C2C(c2ccccc2)=N1 (configuration not stated)				700		300	1000	700	300	1000	800	1000	600	
CCOC(=O)C1=CC2C(=O)c3cccnc3C(=O)C2C(c2ccc(Br)cc2)=N1 (configuration not stated)				700	1300	600	1300	1300	500	2300	900	2100	800	
CCOC(=O)C1=CC2C(=O)c3ncccc3C(=O)C2C(c2ccc(OC)cc2)=N1 (configuration not stated)				400		1500	1500	100	1600	1000	300	90	100	
CCOC(=O)C1(N)CSC2=C1C(=O)c1ncccc1C2=O (configuration not stated)				20	90	200	80	70	100	600	200	60	10	
